From PubChem
Most compounds without a hit are left out; they make up all but 6.4% or so of the library.
MPTP inh: permeability transition pore inhibition; isolated mouse mitochondria, Ca2+ swelling absorbance, 30 min; inhibition, % at 10 µM; 360,000 tested, 1.4% active; AID 602449;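 active = inhibition of 50% or more, scaled per plate between neutral and stimulator controls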
EBV gp42 inh: EBV gp42 inhibition | Fluorescence polarization binding assay, mP read-out | 220,000 tested, 0.42% active | AID 1085 | inhibition, % (tested at 21.74 µM); in the data active = inhibition above about 50%
Target sequence (Q1HVG2 whole entry, looked up): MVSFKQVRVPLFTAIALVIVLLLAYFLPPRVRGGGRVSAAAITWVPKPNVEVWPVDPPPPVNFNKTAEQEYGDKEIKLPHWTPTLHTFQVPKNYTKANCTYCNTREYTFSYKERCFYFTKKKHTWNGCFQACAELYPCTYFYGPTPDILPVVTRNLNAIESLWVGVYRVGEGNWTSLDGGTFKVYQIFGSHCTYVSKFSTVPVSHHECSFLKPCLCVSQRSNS
WT yeast gro inh: growth inhibition of WT yeast, mitochondrial fusion screen; mitochondrial fusion phenotypic screen, WT strain; inhibition, % at 10 µM; 190,000 tested, 2.1% active; AID 1362; in the data active = inhibition above about 58%; tested in S. cerevisiae
TbMetRS inhib: blocks T. brucei methionyl-tRNA synthetase activity | 360,000 tested, 0.4% active | inhibition, % at 11.9 µM | purified T. brucei MetRS, ATP depletion, Kinase-Glo luminescence | AID 624268;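 active = inhibition above a per-plate cutoff of the control wells' mean inhibition plus 3 SD, cut at about 5.5% in these data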
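System: purified T. brucei MetRS enzyme / Detection: Kinase-Glo luciferase luminescence reporting remaining unconsumed ATP / Medium: HEPES buffer with MgCl2, KCl, DTT, spermine, BSA, pyrophosphatase / Replication: singlicate, one well per compound / Evaluation: percent inhibition relative to median high and low control wells / Schedule: 2 h aminoacylation at 25 °C after 15 min preincubation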
NR3A LBD binder: NR3A (human) ligand-binding domain modulation | 340,000 tested, 2.5% active | Tm shift relative to glycine control, % at 25 µM | NR3A LBD differential scanning fluorimetry, Tm shift; 0% = protein alone, 100% = glycine-bound protein;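 active = melting temperature shift of at least 10% of the positive control shift, at one fixed dose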
CHOP inhibitor: blocks CHOP induction under ER stress. CHO-K1 CHOP-promoter luciferase, tunicamycin-induced, 15-18 h. inhibition, % at 10 µM. 220,000 tested, 3.8% active. AID 2732;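 active = compounds that reduced the stress-induced luciferase reporter signal by more than about 70% of percent inhibition, limit read from the data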
Numbers stand for hits; . = inactive; / = no result given.

SMILES | MPTP inh | EBV gp42 inh | WT yeast gro inh | TbMetRS inhib | NR3A LBD binder | CHOP inhibitor
NC(Cc1ccc(C(F)(F)F)cc1)c1csc(NC(=O)Nc2ccccc2Cl)n1 (stereo not given) | . | / | / | . | / | /
CC1Oc2cc3oc4c(O)c(O)ccc4c(=O)c3c(O)c2C1(C)C (stereo not given) | . | / | / | . | 20 | /
CC(=O)c1ccc(NC(=O)COC(=O)c2ccccc2Nc2ccccc2)cc1 | . | . | . | . | . | .
CC(=O)NS(=O)(=O)c1ccc(NC(=O)C2c3ccccc3Oc3ccccc32)cc1 | . | . | . | . | 11 | .
COc1cc2nc(CN3CCN(S(=O)(=O)c4ccc(C)c(C)c4)CC3)[nH]c(=O)c2cc1OC | . | . | . | . | . | .
Cc1ccccc1Oc1cc(NC(=O)CCCn2nc(C)c([N+](=O)[O-])c2C)cc([N+](=O)[O-])c1 | . | . | . | . | . | 91
Cc1ccc(S(=O)(=O)NC(=O)C2(C)CCN2C(=O)C2CC2)cc1 (stereo not given) | . | / | / | . | / | /
CCOC(=O)C(=NC(C)CC)NNc1cccc(C(F)(F)F)c1 (stereo not given) | . | . | . | . | . | .
c1ccc2c(-c3nc4ncccc4o3)cccc2c1 | . | . | . | . | . | .
CCOc1cc(/C=N/NC(=O)c2ccc(-c3csc(Nc4ccc(C)cc4)n3)cc2)ccc1OCC(=O)O | . | 89.2 | . | . | . | .
CNc1cc(N2CCN(S(=O)(=O)N(C)C)CC2)ccc1[N+](=O)[O-] | . | . | . | . | 10 | .
CN(C(=O)CSc1nnc(-c2ccncc2)n1C)C1CCS(=O)(=O)C1 (stereo not given) | . | . | . | . | . | .
COc1ccc(/C=C2\SC(N3CCCCC3)=NC2=O)cc1 | . | / | / | . | . | /
Cc1nn(-c2ccccc2)c(C)c1NC(=O)c1ccc(S(=O)(=O)N2CCCC2)cc1 | . | . | 73.7 | . | . | .
Cc1onc(-c2c(Cl)cccc2Cl)c1C(N)=O | . | . | . | . | . | .
COc1ccccc1-n1c(SCC(=O)Nc2ccc(F)cc2)nc2c(c1=O)SCC2 | . | . | . | . | . | .
CCN(Cc1ccccc1)S(=O)(=O)c1ccc2oc(C(=O)O)c(C)c2c1 | . | . | . | . | . | .
O=C(CN(Cc1ccco1)C(=O)c1ccccc1)Nc1ccc(Cl)c(Cl)c1 | . | . | . | 5.8 | . | .
CCc1ccc(NC(=O)CSc2nnc(-c3n[nH]c4ccccc34)n2-c2ccccc2)cc1 | . | . | . | . | 23 | .
O=C(Nc1nccs1)c1cc(-c2ccccc2)nn1-c1ccccc1 | . | . | . | . | 12 | .
Cc1c(CN2CCCCC2)c(O)n(CCCO)c(=O)c1C#N | . | . | . | . | . | .
CC1=CC(C)(C)N(C(=O)CN2C(=O)c3ccccc3C2=O)c2ccccc21 | . | . | . | . | 12 | .
COc1cccc(/C=N/NC(=O)c2cc3cc([N+](=O)[O-])ccc3s2)c1O | . | . | . | . | 12 | 100
CC(C)NC(=O)c1sc2nc(-c3cccs3)cc(-c3cccs3)c2c1N | / | 64 | . | / | . | .
CC(=O)NCc1ccc(C(=O)COC(=O)COc2ccccc2)s1 | . | / | / | . | . | /
SMILES | MPTP inh | EBV gp42 inh | WT yeast gro inh | TbMetRS inhib | NR3A LBD binder | CHOP inhibitor
CC(C)(C)c1ccc(C(=O)NCCCNC(=O)c2ccco2)cc1 | . | / | / | . | . | /
N/C(=N\OC(=O)COc1ccc2ccccc2c1Br)c1ccccn1 | . | . | 64.1 | . | . | .
CSc1ncccc1C(=O)OCC(=O)Nc1cc(C(F)(F)F)ccc1N1CCOCC1 | . | . | . | . | . | 71.0
CCOc1ccc(C(C)NC(=S)NC2CCCCC2)cc1 (stereo not given) | . | . | 73 | . | . | .
COc1ccc(NC(=O)Nc2cccc(OC)c2)cc1 | . | / | . | . | 25 | /
COc1ccc(-c2cn3c(C)c(C(=O)Nc4ccncc4)sc3n2)cc1 | . | . | . | . | . | .
CC(OC(=O)c1cccnc1Cl)C(=O)Nc1ccc2c(c1)OCCO2 (stereo not given) | . | . | . | . | . | .
Cc1ccc(S(=O)(=O)N[C@H](C(=O)OCC(=O)NC(=O)Nc2ccc3c(c2)OCCO3)C(C)C)cc1 | . | . | . | . | . | .
COc1ccc(-c2nnc(OCc3ccccc3)c3ccccc23)cc1 | . | . | . | . | 16.4 | .
